# Compound activity deposited in PubChem by Broad Institute.
# Env fusion inh: HIV envelope-mediated fusion inhibition. HeLa-JRFL Env/CEM21 cell fusion, luciferase. inhibition, % at 12.3 µM. hit rate 1.1% among 360,000;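 active means mean replicate inhibition score of at least 50 and every replicate individually at or above 50; inconclusive means only one of the two criteria met; inactive means mean below 50 and not all replicates reaching 50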;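 further: 0% = plate neutral controls and 100% = maraviroc near 300 nM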
# ERAP1 inh: ERAP1 (human) enzyme inhibition | recombinant ERAP1, Leu-AMC fluorescence, 60 min | inhibition, % at 10.7 µM | hit rate 0.15% among 340,000 | Q9NZ08;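 active means mean replicate inhibition of at least 30%, or all replicates individually reaching that 30% level; inactive means mean below 30% and not every replicate reaching it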;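 further: 0% = neutral control wells and 100% = L-leucinethiol positive control wells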
# Target sequence (Q9NZ08 whole entry, looked up): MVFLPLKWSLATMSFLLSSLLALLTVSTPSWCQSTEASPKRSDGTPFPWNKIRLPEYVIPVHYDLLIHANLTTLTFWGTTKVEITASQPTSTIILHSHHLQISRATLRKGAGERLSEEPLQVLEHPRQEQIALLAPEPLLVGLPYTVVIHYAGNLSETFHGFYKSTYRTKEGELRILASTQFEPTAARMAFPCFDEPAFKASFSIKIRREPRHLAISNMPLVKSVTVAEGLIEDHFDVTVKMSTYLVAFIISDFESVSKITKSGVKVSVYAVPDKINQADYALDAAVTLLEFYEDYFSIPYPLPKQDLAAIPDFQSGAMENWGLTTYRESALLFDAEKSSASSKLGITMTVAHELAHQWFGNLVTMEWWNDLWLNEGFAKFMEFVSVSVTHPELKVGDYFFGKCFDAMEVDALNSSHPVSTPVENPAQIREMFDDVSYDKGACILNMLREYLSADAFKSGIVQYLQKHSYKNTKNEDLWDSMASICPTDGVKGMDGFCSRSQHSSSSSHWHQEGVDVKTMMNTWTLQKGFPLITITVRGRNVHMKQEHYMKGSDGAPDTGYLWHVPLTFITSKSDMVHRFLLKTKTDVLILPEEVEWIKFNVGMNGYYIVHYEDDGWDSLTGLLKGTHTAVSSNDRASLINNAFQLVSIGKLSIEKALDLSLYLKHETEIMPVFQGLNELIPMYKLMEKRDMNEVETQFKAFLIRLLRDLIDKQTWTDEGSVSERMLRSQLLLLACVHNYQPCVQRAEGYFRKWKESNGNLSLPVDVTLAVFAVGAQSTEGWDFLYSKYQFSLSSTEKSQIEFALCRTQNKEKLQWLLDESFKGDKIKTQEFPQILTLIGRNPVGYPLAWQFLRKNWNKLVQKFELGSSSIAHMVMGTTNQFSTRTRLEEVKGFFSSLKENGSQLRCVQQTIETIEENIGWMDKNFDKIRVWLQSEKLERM
# FGF22 binding: binders of recombinant human FGF22 by thermal shift. Q9HCT0. SYPRO orange fluorescence; percent of sucrose octasulfate shift, DMSO zero. activity (Tm shift, normalised), % at 9.99 µM. hit rate 1.5% among 340,000;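 active means mean Tm shift, scaled 0 neutral to 100 positive control, at about 1.3% or above, every replicate too, limit read from the data; inconclusive means no clear call, values can overlap the other calls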
# Ecoli rRNA inh: inhibits bacterial ribosomal RNA function over humanized ribosomes | E. coli WT GFP vs humanized-ribosome RFP mutants, fluorescence, 24 h; stronger effect = lower value; DMSO median 0, no signal -100 | GFP signal change (wild-type ribosome), % (no concentration beside the values) | hit rate 1.6% among 350,000 | AID 720706;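 active means significant combined selectivity score with lowered wild-type GFP, culture density cut under 30%, mutant RFP and density less affected; inactive means any of these conditions unmet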
# PGC1a acetyl inh: lowers PGC1a acetylation signal in U2OS cells; hit rate 0.17% among 350,000; AlphaScreen anti-acetyl-lysine; with virally co-expressed GCN5 acetyltransferase; AID 651687; inhibition, % at 15.6 µM;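 active means every replicate shows inhibition of at least 40%; inconclusive means mean inhibition at least 40% but some replicate below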;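 further: 0% = neutral control wells and 100% = positive control wells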
# Cneo AK release: causes C. neoformans cell lysis. adenylate kinase release luminescence, 4 h; normalised: neutral wells 0, clomiphene wells 100. lysis activity, % at 15 µM. hit rate 0.2% among 360,000;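 active means mean lysis activity across replicates of at least 80%, whatever share of replicates individually reach that level; inactive means mean lysis activity below 80%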
#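 Signal: Adenylate kinase release luminescence | Assay system: Log-phase Cryptococcus neoformans yeast cells | Input: Cells at 5 × 10^6 per mL | Buffer or medium: Fresh YPD growth medium | Compound: Single dose | Schedule: Static 4 h at 37 °C with compound, 1 h detection | Controls: Clomiphene | Read-out: Luminescence rise reflecting yeast cell lysis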
# Numbers without * were called inactive; ? = inconclusive; . = no result shown; [ ] = remark or other dose. Compounds with a hit are over-represented: about 3.5% of the library has one in this group of screens.
SMILES,Env fusion inh,ERAP1 inh,FGF22 binding,Ecoli rRNA inh,PGC1a acetyl inh,Cneo AK release
COc1ccc(Cl)cc1C(=O)NC(=S)Nc1ccccc1N1CCOCC1,-1,3,0,-7,4,-9
CCc1c(C)nc2c(C#N)c(C)[nH]n2c1=O,.,.,.,.,-3,-1
COc1ccc(N=C2NC(=O)/C(=C/C=C/c3ccccc3)S2)cc1,11,.,0,3,1,-3
C[C@H]1CCCCO[C@@H](CN(C)Cc2ccccc2)[C@@H](C)CN([C@@H](C)CO)C(=O)c2cc(NC(=O)Nc3ccc(C(F)(F)F)cc3)ccc2O1,68*[16.7 µM],-2,-1,-1,2,0
COc1cc(C(=O)NCc2ccncc2)cc(OC)c1OC,7,6,43*,23,-9,.
Cn1nc(-c2ccc(N3CCOCC3)c(NS(=O)(=O)c3ccccc3)c2)c2ccccc2c1=O,.,-1,0,17,4,2
CCOc1ccccc1OCC(=O)NNC(=O)Cn1cnc2c1c(=O)n(C)c(=O)n2C,19,0,44*,11,.,1
O=C(CSc1nc2[nH]ncc2c(=O)[nH]1)Nc1ccc(OC(F)(F)F)cc1,1,4,14*,2,.,.
COc1cc2c(cc1OC)C(c1ccccc1)N(C(=O)c1ccccc1)CC2 (stereo unspecified),-60,1,0,-28,.,-1
CCOC(=O)CN1NC2(CCCCCC2)NC1=S,-5,35*,0,20,-9,4
O=C(c1ccccc1)c1ccc(OCC(O)CN2CCN(S(=O)(=O)N3CCCCC3)CC2)cc1 (stereo unspecified),60*,.,.,.,1,0
O=[N+]([O-])c1ccc(N/N=C/c2sc(N3CCOCC3)nc2-c2ccccc2)c(S(=O)(=O)Nc2ccccc2Cl)c1,95*,.,.,.,.,.
COc1cccc(CNC(=O)C[C@H]2C=C[C@@H](NC(=O)C3CCC3)[C@H](CO)O2)c1,-22[16.7 µM],.,.,4,7,.
O=S(=O)(NC1=NCCC1)c1cccc(NS(=O)(=O)c2ccc(F)c(Cl)c2)c1,-2,-1,0,5,11,1
CC(=O)c1ccc(N2CCN(C(=O)c3cccc(Oc4ccccc4)c3)CC2)cc1,18,-2,0,-26,-13,.
O=C(NCc1ccco1)N1c2ccccc2Sc2ccccc21,.,0,0,-24*,4,1
COc1ccccc1Cn1c(=S)[nH]c2ccccc2c1=O,10,-2,0,-28*,-10,0
COc1ccc(NC(=O)CCS(=O)(=O)c2ccc3c(c2)CCCN3C(C)=O)cc1,-30,.,.,.,1,0
CNC(=O)c1ccc2cc(OC)c(OC)cc2c1,?,2,0,-5,2,2
C[C@@H]1CN([C@H](C)CO)C(=O)c2cc(C#CCc3ccccc3)cnc2O[C@@H]1CN(C)Cc1cccc(C(=O)O)c1,-6[16.7 µM],0,0,1,-6,2
Cc1noc(C)c1NC(=O)Nc1cccc2c1O[C@@H](CN(C)S(=O)(=O)c1cn(C)cn1)[C@@H](C)CN([C@@H](C)CO)C2=O,.,2,-1,2,-4,105*
O=C(C1=C[C@H](c2ccc3c(c2)OCO3)C[C@H](OCc2ccc(CO)cc2)O1)N1CCN(Cc2ccc3c(c2)OCO3)CC1,5[16.7 µM],-2,0,2,1,-9
CO/N=C\CC(=O)Nc1ccc(F)cc1,-3,.,.,.,.,5
CCCCNC(=O)N(O)C1N(/N=C/c2ccccc2F)C(=S)SC1(C)C (stereo unspecified),81*,-1,0,5,3,-1
C[C@H]1CCCCO[C@H](CN(C)Cc2ccc(Cl)c(Cl)c2)[C@@H](C)CN([C@@H](C)CO)C(=O)c2cc(NC(=O)Nc3ccc(F)cc3)ccc2O1,72*[16.7 µM],5,0,1,-7,-4
SMILES,Env fusion inh,ERAP1 inh,FGF22 binding,Ecoli rRNA inh,PGC1a acetyl inh,Cneo AK release
Clc1ccc(Cn2ncc3c(NCc4ccccc4)ncnc32)c(Cl)c1,5,7,0,.,.,.
Nc1n[nH]c2cc(=O)n(-c3cccc(C(F)(F)F)c3)nc12,-28,1,43*,4,.,0
CCOC(=O)C1CCN(S(=O)(=O)c2c(C(=O)N3CCCCC3)c(C)n(C)c2C)CC1,-10,-1,0,4,6,0
COc1cccc(CN(C)C(=O)c2cccc(S(=O)(=O)N3CCN(c4ccccc4)CC3)c2)c1OC,.,1,0,-15,.,0
COc1ccc(NC(=O)Nc2ccc3c(c2)C(=O)N([C@@H](C)CO)C[C@H](C)[C@H](CN(C)C(=O)Nc2ccc4c(c2)OCO4)OCCCC[C@@H](C)O3)cc1,-8[16.7 µM],4,-1,2,0,-3
COC(=O)CN1C(=O)C2(OCCCO2)c2cc(Br)ccc21,6,-2,.,3,3,-1
CCN1CCN(c2ccc(S(=O)(=O)N3CCCCC3)cc2NC(=O)/C=C/c2cccc(OC)c2OC)CC1,-14,-2,0,-20*,.,0
COc1ccc(OCC(=O)N/N=C2\CCCCc3ccccc32)cc1,-8,2,0,-29*,.,.
COc1ccc(C2(C)CC(C)(C)Nc3ccccc32)cc1 (stereo unspecified),6,-1,0,-29*,2,-1
O=C(C[C@H]1CC[C@@H]2[C@H](COC[C@@H](O)CN2CCC(F)(F)F)O1)NCC1CCCCC1,0[16.7 µM],0,0,-7,-5,51
Cc1ccc(S(=O)(=O)N(C)C[C@H]2Oc3ccc(NS(=O)(=O)c4ccc(Cl)cc4)cc3CC(=O)N([C@H](C)CO)C[C@@H]2C)cc1,-17[16.7 µM],2,-1,-1,-6,0
NC(=O)[C@H]1CC2(CC(c3cccc(NC(=O)CC(c4ccccc4)c4ccccc4)c3)=NO2)CN1C(=O)c1ccccc1C(=O)c1ccccc1 (stereo partly specified),7,.,0,1,.,2
Cc1cc([N+](=O)[O-])nn1CC(=O)N/N=C/c1ccccc1F,22,1,0,4,-3,.
Oc1ccc(Cl)cc1Sc1cc(Cl)ccc1O,.,-7,2.3*,.,11,-3
COc1ccc(-c2cc(C(=O)OCc3ccccn3)c3ccccc3n2)cc1,-3,13,0,-34*,-10,-14
Cc1ccc(S(=O)(=O)N2CCCCC2)cc1NC(=O)CCNC(=O)c1ccc([N+](=O)[O-])cc1,59*,2,0,13,.,0
C/C(=N\NC(=S)NC1CCCCC1)c1cccc(Br)c1,6,-1,0,7,.,.
COc1ccc(CN2C(=O)COc3ccccc32)cc1,12,-1,0,5,15,-1
CCc1cnc(N2[C@@H](C#N)[C@H](c3ccc(C#Cc4ccccc4F)cc3)[C@@H]2CO)s1,59*[16.7 µM],-1,0,3,-12,1
CCN(CC)S(=O)(=O)c1ccc(NC(=O)Nc2cccc(C(F)(F)F)c2)cc1,96*,.,.,.,32,-5
CC(C)Cc1csc(NC(=O)c2ccc(Br)cc2)c1C(=O)O,-10,-3,0,-26*,-2,1
CC(C)C1C(=O)NC(=S)N1S(=O)(=O)c1ccc(C(C)(C)C)cc1 (stereo unspecified),.,.,.,.,-9,1
O=C(COc1ccc(F)cc1)Nc1ccc2c(c1)OCCO2,-111,0,0,-7,.,-6
CC(C)NC(=O)N(C)C[C@@H]1Oc2c(NC(=O)C3CCCCC3)cccc2C(=O)N([C@H](C)CO)C[C@@H]1C,-43[16.7 µM],-2,0,2,.,2
Cc1ccc(S(=O)(=O)N2CCCCC2)cc1NC(=O)c1ccc(Br)o1,-14,0,0,-3,2,.
COc1cc(/C=C(\C#N)C(=O)N2CCOCC2)cc(Br)c1O,9,6,1,-3,7,-2
